Reference: ChEMBL document CHEMBL3425440, “ent-Kaurane Diterpenoids from Chinese Liverworts and Their Antitumor Activities through Michael Addition As Detected in Situ by a Fluorescence Probe” (J Med Chem, 2015)

What was measured:
[1] = system: NCI-H1299; assay: Cytotoxicity against human NCI-H1299 cells assessed as cell viability after 24 hrs by MTT assay; type: functional, cell-based; conditions: NCI-H1299, 24 h
Outline: (§1)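 Cells grown to about 50−70% confluence at 37 °C, 5% CO2, then exposed to compounds 24 h (DMSO vehicle control, cisplatin positive control). MTT (5 mg/mL stock) added for 4 h, formazan dissolved in DMSO, absorbance read at 570 nm. IC50 derived from percent viability; at least three independent experiments, mean ± SD.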

[2] = Cytotoxicity against human A172 cells assessed as cell viability after 24 hrs by MTT assay; type: functional, cell-based; conditions: A 172, 24 h; outline: as §1
[3] = Cytotoxicity against human HL60 cells assessed as cell viability after 24 hrs by MTT assay; type: functional, cell-based; conditions: HL-60, 24 h; outline: as §1
[4] = system: LNCaP; assay: Cytotoxicity against human LNCAP cells assessed as cell viability after 24 hrs by MTT assay; type: functional, cell-based; outline: as §1
[5] = Cytotoxicity against human Saos2 cells assessed as cell viability after 24 hrs by MTT assay; type: functional, cell-based; conditions: SAOS-2, 24 h; outline: as §1
[6] = Cytotoxicity against human RWPE1 cells assessed as cell viability after 24 hrs by MTT assay; type: cell-based; conditions: RWPE-1, 24 h; outline: as §1
[7] = Cytotoxicity against human T24 cells assessed as cell viability after 24 hrs by MTT assay; type: functional, cell-based; conditions: T-24, 24 h; outline: as §1
[8] = system: LoVo; assay: Cytotoxicity against human LoVo cells assessed as cell viability after 24 hrs by MTT assay; type: functional, cell-based; outline: as §1
[9] = system: DU-145; assay: Cytotoxicity against human DU145 cells assessed as cell viability after 24 hrs by MTT assay; type: functional, cell-based; conditions: DU-145, 24 h; outline: as §1
[10] = Cytotoxicity against human SH-SY5Y cells assessed as cell viability after 24 hrs by MTT assay; type: functional, cell-based; outline: as §1
[11] = system: MDA-MB-231; assay: Cytotoxicity against human MDA-MB-231 cells assessed as cell viability after 24 hrs by MTT assay; type: functional, cell-based; conditions: MDA-MB-231, 24 h; outline: as §1
[12] = Cytotoxicity against human PC3 cells assessed as cell viability after 24 hrs by MTT assay; type: functional, cell-based; conditions: PC-3, 24 h; outline: as §1
[13] = Cytotoxicity against human SKOV3 cells assessed as cell viability after 24 hrs by MTT assay; type: functional, cell-based; conditions: SK-OV-3, 24 h; outline: as §1
[14] = system: K562; assay: Cytotoxicity against human K562 cells assessed as cell viability after 24 hrs by MTT assay; type: functional, cell-based; conditions: K562, 24 h; outline: as §1

Measured: IC50

C=C1[C@@H]2CC[C@H]3[C@]4(C)CCCC(C)(C)[C@H]4C[C@@H](O)[C@]3(C2)[C@@H]1O
> 50 µM: all assays above

C=C1[C@@H](O)[C@@]23CC[C@@H]4C(C)(C)CCC[C@@]4(C)[C@@H]2CC[C@@H]1[C@H]3O
> 50 µM: all assays above

C[C@H]1C(=O)[C@@]23CC[C@@H]4C(C)(C)CCC[C@@]4(C)[C@@H]2[C@@H](O)C[C@@H]1C3
> 50 µM: all assays above

C=C1[C@@H]2C[C@@H](O)[C@H]3[C@]4(C)CCCC(C)(C)[C@H]4CC[C@]3(C2)[C@@H]1O
> 50 µM: all assays above

C[C@@H]1C(=O)[C@@]23CC[C@@H]4C(C)(C)[C@H](O)CC[C@@]4(C)[C@@H]2[C@@H](O)C[C@@H]1C3
> 50 µM: all assays above

C[C@H]1C(=O)[C@@]23CC[C@@H]4[C@@](C)(C=O)CCC[C@@]4(C)C2=CC[C@]1(O)C3
> 50 µM: all assays above

C=C1C[C@@]23CC[C@H]4[C@@](C)(CCC[C@]4(C)C(=O)O)[C@@H]2CC[C@@H]1C3
> 50 µM: all assays above

C=C1[C@@H]2CC[C@H]3[C@]4(C)CCCC(C)(C)[C@H]4[C@@H](O)C[C@]3(C2)[C@@H]1O
> 50 µM: all assays above

C=C1[C@@H]2CC(=O)[C@H]3[C@]4(C)CCCC(C)(C)[C@H]4[C@@H](O)[C@@H](O)[C@]3(C2)[C@@H]1O
> 50 µM: all assays above

C[C@@H]1C(=O)[C@H]2C[C@]1(O)CC1=C2[C@]2(C)CCC[C@@](C)(CO)[C@H]2CC1
> 50 µM: all assays above

C[C@H]1C(=O)[C@@]23CC[C@@H]4[C@](C)(CO)CCC[C@@]4(C)C2=CC[C@]1(O)C3
> 50 µM: all assays above
